Assay results reported in paper PMC9271465 (ESMO Open, 2022).

System: EGFR T790M-mutated NSCLC
Experiment: phase I dose-escalation: efficacy
Format: in vivo, patients
Conditions: FAS
Outline: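 Adults with T790M+ NSCLC (ARMS-confirmed) progressing on prior EGFR-TKIs; 3+3 escalation. Oral tablet, empty stomach: single dose day 1, then after 7 days continuous dosing in 21-day cycles (25–300 mg/day) until progression. CT/MRI brain, CT neck/chest/abdomen, bone scan every eight cycles; assessed at baseline, cycles 2, 4, 6, then every 2 cycles. RECIST v1.1 best overall response; disease control confirmed by imaging every 6 weeks.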

C=CC(=O)Nc1cc(Nc2ncc(Cl)c(Nc3ccccc3C(=O)C(=O)N(C)C)n2)c(OC)cc1N1CCN(C)CC1 [BPI-15086]
Best overall response: Complete response (25 mg/day (n = 1)): 0 n (%)
Best overall response: Not evaluable (25 mg/day (n = 1)): 0 n (%)
Best overall response: Partial response (25 mg/day (n = 1)): 0 n (%)
Best overall response: Progressive disease (25 mg/day (n = 1)): 1 (100.0) n (%)
Best overall response: Stable disease (25 mg/day (n = 1)): 0 n (%)
PFS, median (95% CI) (25 mg/day (n = 1)): 1.5 (NE-NE) months
Best overall response: Complete response (50 mg/day (n = 3)): 0 n (%)
Best overall response: Not evaluable (50 mg/day (n = 3)): 0 n (%)
Best overall response: Partial response (50 mg/day (n = 3)): 0 n (%)
Best overall response: Progressive disease (50 mg/day (n = 3)): 1 (33.3) n (%)
Best overall response: Stable disease (50 mg/day (n = 3)): 2 (66.7) n (%)
OS, median (95% CI) (50 mg/day (n = 3)): 15.0 (8.4-15.0) months
PFS, median (95% CI) (50 mg/day (n = 3)): 4.3 (1.6-5.8) months
Best overall response: Complete response (100 mg/day (n = 3)): 0 n (%)
Best overall response: Not evaluable (100 mg/day (n = 3)): 0 n (%)
Best overall response: Partial response (100 mg/day (n = 3)): 1 (33.3) n (%)
Best overall response: Progressive disease (100 mg/day (n = 3)): 2 (66.7) n (%)
Best overall response: Stable disease (100 mg/day (n = 3)): 0 n (%)
DOR, median (95% CI) (100 mg/day (n = 3)): 9.7 (NE-NE) months
OS, median (95% CI) (100 mg/day (n = 3)): 16.1 (NE-NE) months
PFS, median (95% CI) (100 mg/day (n = 3)): 1.6 (1.5-12.6) months
Best overall response: Complete response (200 mg/day (n = 7)): 0 n (%)
Best overall response: Not evaluable (200 mg/day (n = 7)): 1 (14.3) n (%)
Best overall response: Partial response (200 mg/day (n = 7)): 2 (28.6) n (%)
Best overall response: Progressive disease (200 mg/day (n = 7)): 3 (42.9) n (%)
Best overall response: Stable disease (200 mg/day (n = 7)): 1 (14.3) n (%)
DOR, median (95% CI) (200 mg/day (n = 7)): 6.7 (3.7-9.8) months
PFS, median (95% CI) (200 mg/day (n = 7)): 3.0 (1.6-11.3) months
Best overall response: Complete response (300 mg/day (n = 3)): 0 n (%)
Best overall response: Not evaluable (300 mg/day (n = 3)): 1 (33.3) n (%)
Best overall response: Partial response (300 mg/day (n = 3)): 0 n (%)
Best overall response: Progressive disease (300 mg/day (n = 3)): 0 n (%)
Best overall response: Stable disease (300 mg/day (n = 3)): 2 (66.7) n (%)
OS, median (95% CI) (300 mg/day (n = 3)): 9.2 (NE-NE) months
PD, patients (25-mg/day): 100%
PR, patients (25-mg/day, 50-mg/day, and 300-mg/day groups): none of the patients
PD, patients (50-mg/day): 33.3%
DCR (50-mg/day, 2/3 patients): 66.7%
PD, patients (100-mg/day): 66.7%
PR, patients (100-mg/day): 33.3%
DCR (100-mg/day, 1/3 patients): 33.3%
PD, patients (200-mg/day): 42.9%
PR, patients (200-mg/day): 28.6%
DCR (200-mg/day, 3/7 patients): 42.9%
DCR (300-mg/day, 2/3 patients): 66.7%
Best overall response: Complete response (All (n = 17)): 0 n (%)
Best overall response: Not evaluable (All (n = 17)): 2 (11.8) n (%)
Best overall response: Partial response (All (n = 17)): 3 (17.6) n (%)
Best overall response: Progressive disease (All (n = 17)): 7 (41.2) n (%)
Best overall response: Stable disease (All (n = 17)): 5 (29.4) n (%)
DOR, median (95% CI) (All (n = 17)): 9.7 (3.7-9.8) months
OS, median (95% CI) (All (n = 17)): 15.0 (8.4-16.1) months
PFS, median (95% CI) (All (n = 17)): 1.6 (1.6-5.3) months
